In the library only some 8.2% were active in any assay of this set; here they are far more common.
M1 agonist – activates the M1 muscarinic receptor | CHO-M1 cells, Fluo-4 calcium fluorescence, agonist mode; hits give high values | B-score at 10 µM | 3% of 64,000 active | AID 626;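 active = fluorescence rise, raw or as B-score row- and column-corrected plate score, outside the 99.7% band of its plate's samples, either direction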
RORA act – RORA (human) activation; 1.5% of 65,000 active; CHO-K1 Gal4-RORA LBD luciferase reporter, luminescence; percent increase over mock-subtracted basal signal; activation, % at 10 µM;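 active = activation above the mean of all tested compounds plus 3 SD, cut at about 49% in these data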;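 also: 0% = DMSO-treated RORA cells and 100% = added signal equal to DMSO minus mock-transfected cells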
Target sequence (P35398 whole entry, looked up, the tested form may be a part): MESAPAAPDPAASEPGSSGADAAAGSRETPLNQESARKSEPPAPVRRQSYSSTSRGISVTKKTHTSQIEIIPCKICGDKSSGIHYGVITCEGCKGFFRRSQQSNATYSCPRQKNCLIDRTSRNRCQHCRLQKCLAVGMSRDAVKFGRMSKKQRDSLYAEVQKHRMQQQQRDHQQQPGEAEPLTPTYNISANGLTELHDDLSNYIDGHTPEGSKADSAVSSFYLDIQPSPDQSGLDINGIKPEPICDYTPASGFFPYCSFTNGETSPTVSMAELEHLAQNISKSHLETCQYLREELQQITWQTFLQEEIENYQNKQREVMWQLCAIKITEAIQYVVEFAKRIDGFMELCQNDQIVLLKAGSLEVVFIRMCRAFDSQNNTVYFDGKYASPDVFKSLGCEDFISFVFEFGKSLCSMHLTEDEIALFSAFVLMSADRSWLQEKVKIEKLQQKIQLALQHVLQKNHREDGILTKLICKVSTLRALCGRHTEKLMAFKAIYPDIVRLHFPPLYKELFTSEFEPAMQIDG
D1 allo mod – D1 dopamine receptor (human) allosteric modulation; HEK293 D1, CRE-luciferase, dopamine EC30 potentiation; actives deviate in either direction; B-score at 10 µM; 5.9% of 58,000 active; AID 641;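 active = luminescence count or its row- and column-corrected plate score outside the 99.7% band of the plate's sample wells, on either side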
HePTP inh – human HePTP phosphatase inhibition; P35236; recombinant HePTP phosphatase activity, OD absorbance; 0.64% of 110,000 active; inhibition, % at 20 µM; in the data active = inhibition above about 50%;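 also: plate controls were vehicle for no effect and reference inhibitor for full effect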
SF1 activator – SF-1 (human) activation | 1.9% of 65,000 active | activation, % at 10 µM | CHO-K1 Gal4-SF-1 LBD luciferase reporter; % increase over DMSO SF-1-specific signal;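 active = activation above the mean activation of all tested compounds plus 3 SD, cut at about 50% in these data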
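Test system: CHO-K1 cells co-transfected with Gal4 DBD–human SF-1 LBD, 5xGal4 luciferase reporter. Quantity: 4,000 cells per well. Compound: 10 µM only. Incubation: compound added 1 h post-seeding, 20 h exposure at 37 °C, 5% CO2. Detection: SteadyLite luciferase luminescence. Replication: one test per compound.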
M1 antag – antagonists of rat M1 muscarinic receptor; 3.4% of 64,000 active; P08482; B-score at 10 µM; CHO-M1 cells, Fluo-4 calcium, ACh EC80 antagonist mode; hits give low values;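 active = calcium fluorescence response, raw or row-and-column corrected B-score, differing from the plate sample mean either way at a set confidence level, mostly lower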
D1 PAM confirm – confirmation of human D1 dopamine receptor allosteric modulators; 88% of 2,200 active; luminescence at 10 µM; shares compounds with D1 allo mod; HEK293 D1 CRE-luciferase, dopamine EC30 potentiation; hits give high values;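 active = luminescence in either of two replicates above the same-plate mean plus 3 SD of the low-dose dopamine control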
D1 no dopamine – secondary test of D1 modulators: activity without dopamine; luminescence at 10 µM; HEK293 D1 CRE-luciferase, luminescence, no dopamine; hits give high values; 0.8% of 1,900 active; shares compounds with D1 allo mod; in the data active = luminescence above about 3900
Isoprot counter – counter-screen for D1 modulators: isoproterenol response in HEK293 cells; HEK293 D1 CRE-luciferase, isoproterenol EC30 counter-screen; 63% of 2,200 active; calls only at 10 µM; AID 647; shares compounds with D1 allo mod;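 active = luminescence in either replicate above plate mean of wells with a partly effective reference agonist dose plus 3 SD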;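 also: isoproterenol raises cAMP through native beta-adrenoceptor Gs so signal bypasses D1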
* hit, by the source's call; i = inactive; . = no result shown; + = active, no number.

SMILES	M1 agonist	RORA act	D1 allo mod	HePTP inh	SF1 activator	M1 antag	D1 PAM confirm	D1 no dopamine	Isoprot counter
O=c1/c(=C/c2cn(Cc3ccc(F)cc3)c3ccccc23)sc2nc3ccccc3n12	.	.	.	-24.5	.	.	.	.	.
COc1cc2c(cc1OC)-c1cc(NC3CC3)nc(=O)n1CC2	-1.05	-1.7	5.67*	-1.4	11.6	-0.00957	14400*	1568	+
O=C1CSc2ccccc2N1Cc1ccccc1F	1.22	-6.9	3.51*	-6.9	-5.6	0.788	6672*	1472	i
C=CCOc1nc(-c2ccncc2)nc2ccccc12	0.378	-19.2	6.52*	6.4	-8.0	0.00245	15684*	.	+
COc1ccccc1CNC(=O)c1oc2ccc(S(=O)(=O)N3CCCC3)cc2c1C	-0.156	-8.9	30*	7.1	16.7	-1.57	19660*	1724	+
CCOC(=O)N1CCC(N2Cc3cccc(C(=O)NCc4ccccc4OC)c3C2=O)CC1	.	-21.3	4.91*	2.1	9.2	.	7800	1720	i
COC(=O)c1cc(OC)c(OC)cc1N=CC1=C(O)CC(C)(C)CC1=O	0.546	-9.9	4.1*	-0.8	8.7	-0.0209	9648*	1564	+
COc1ccc2nc(NC(=O)CCc3nc(-c4ccccc4F)no3)sc2c1	0.0421	10.4	8.28*	-2.6	7.7	-0.101	7800	1704	i
O=C1N=C(c2ccccc2)C(c2ccccc2)N1 (stereo not drawn)	0.791	.	8.76*	-1.1	.	-0.3	22264*	20356*	+
Cc1nc(C)c(/C(O)=C/c2nc3ccc([N+](=O)[O-])cc3oc2=O)s1	.	.	.	1.4	.	.	.	.	.
Cc1cc2c(cc(C(=O)OCC(=O)NCc3cccs3)n2C(C)C)o1	0.879	56.6*	10.5*	12.5	12.1	0.0585	7700*	1632	+
COc1ccc(CN2CCN(C(=O)c3ccco3)CC2)cc1	-0.589	-20.0	4.08*	2.0	0.5	0.48	5504	1488	i
O=C(c1ccco1)N1C(=O)c2cccc3cccc1c23	-0.298	-9.8	0.116	9.2	5.9	-0.933	.	.	.
N#Cc1nc(-c2cccs2)oc1NCCc1ccccc1	0.0436	24.3	11.8*	7.3	40.5	-0.302	14100*	1620	+
COc1ccc(CCNC(=O)c2cnn3cccnc23)cc1OC	-0.383	5.0	13.3*	1.0	-7.2	0.122	14608*	1264	+
COc1cc([N+](=O)[O-])ccc1-c1ccc(/C=C(/C#N)C(=O)Nc2cccc(Br)c2)o1	.	.	.	-17.3	.	.	.	.	.
CCOc1ccc(CNC(=O)CCn2c(=O)oc3ccccc32)cc1	1.75	-9.4	5.36*	5.7	3.4	-0.483	5860	1400	i
NC1=NC(c2ccc(Br)cc2)n2c(nc3ccccc32)N1 (stereo not drawn)	2.05	-1.4	10.2*	14.8	4.9	-0.553	11596*	1556	i
Cc1c(C(=O)OC(C)C)sc(NC(=O)/C=C/c2ccc3c(c2)OCO3)c1C(N)=O	.	.	.	-1.1	.	.	.	.	.
COc1ccc(CCn2c(N)cc(=O)[nH]c2=S)cc1OC	0.969	-11.7	11.1*	3.5	-20.1	1.39	16604*	1548	+
CN(Cc1ccccc1)c1nc2c(c(=O)[nH]c(=O)n2C)n1CCOc1ccccc1	0.891	2.4	6.8*	-7.9	-9.2	-0.00602	12188*	1500	+
N#Cc1ccccc1Cn1c(=O)n(Cc2ccc(C(=O)NCc3ccco3)cc2)c(=O)c2sccc21	-0.45	13.1	15.7*	13.8	9.6	0.766	10644*	1632	+
N#Cc1c2c(c(NCCN3CCOCC3)n3c1nc1ccccc13)CCCC2	1.97	-22.4	3.5*	10.9	-3.0	-0.00929	15848*	1800	+
CCCCCn1c(N(C)Cc2ccccc2)nc2c1c(=O)[nH]c(=O)n2C	0.376	23.9	14.1*	-5.3	-4.9	0.112	21892*	1452	+
CC(C)C(NS(=O)(=O)c1ccc2c3c(cccc13)C(=O)N2)C(=O)O (stereo not drawn)	0.149	14.6	6.96*	2.3	-10.7	-0.0763	5048	.	i
SMILES	M1 agonist	RORA act	D1 allo mod	HePTP inh	SF1 activator	M1 antag	D1 PAM confirm	D1 no dopamine	Isoprot counter
COc1ccc(Cl)cc1NC(=O)C1=C(C)NC(=S)NC1c1cccc(Cl)c1 (stereo not drawn)	.	.	.	8.7	.	.	.	.	.
COc1ccccc1-c1noc(-c2ccccc2C(=O)Nc2ccccc2)n1	0.233	4.5	-1.04	3.5	14.3	0.22	.	.	.
CCCCNC(=O)Nc1c(C(=O)OCC)[nH]c2ccccc12	0.578	-0.7	-0.656	5.3	-3.1	0.352	.	.	.
Cc1ccc(N2CC(C(N)=O)CC2=O)cc1 (stereo not drawn)	-0.512	-3.4	-0.453	-8.0	4.4	-0.263	.	.	.
N=c1sc(Cc2ccc(Br)cc2)cn1CC(=O)c1ccc(Cl)cc1	.	.	.	-2.0	.	.	.	.	.
Cc1c(C(=O)OCC(C)C)[nH]c2c1C(=O)CC(c1ccco1)C2 (stereo not drawn)	0.203	-13.4	5.84*	-3.4	-17.6	-0.00419	12056*	1616	i
COc1ccc(-c2nnc3sc(-c4cccs4)nn23)cc1OC	4.48	5.2	4.95*	1.3	13.3	-0.781	12160*	.	+
Cc1ccc(CNc2oc(-c3ccco3)nc2C#N)cc1	0.0312	-2.8	26.9*	5.4	3.0	0.177	18284*	1756	+
c1ccc2nc3c(nc2c1)c1ccccc1n3CCN1CCOCC1	6.45*	14.1	9.48*	-10.2	91.3*	-0.292	18764*	1572	+
CCC(OC(=O)c1ccco1)C(=O)NCc1ccc(C)cc1 (stereo not drawn)	0.954	4.1	-0.66	-3.8	7.5	-0.0181	.	.	.
CCCCc1sc(-c2c(C#N)c(N)nc3c2CCCCC3)cc1[N+](=O)[O-]	.	.	.	-8.8	.	.	.	.	.
O=c1c2c(-c3ccccc3)csc2ncn1/N=C/c1ccccn1	.	.	.	1.3	.	.	.	.	.
Cc1ccc(-c2csc(Nc3ccc(O)cc3)n2)c(C)c1	.	.	.	-18.3	.	.	.	.	.
CN1C(=O)/C(=C/c2ccc(-c3ccc(C(=O)O)cc3)o2)SC1=S	.	.	.	20.3	.	.	.	.	.
COc1ccc(-n2c(C)nc3cc(C(=O)NCc4ccco4)ccc32)cc1	2.06	2.1	-1.42	.	4.9	-0.394	.	.	.
CC1(C)CC(=O)C2=C(C1)OC(N)=C(C#N)C2CCc1ccccc1 (stereo not drawn)	0.273	-19.6	8.87*	.	-9.7	0.916	20388*	1576	+
CCSc1nc(-c2ccco2)ccc1C#N	-0.0894	-20.9	2.66*	9.0	-17.4	0.355	6188*	1560	i
